The source of these data is ChEMBL document CHEMBL1138746, “Indolebutylamines as selective 5-HT(1A) agonists” (J Med Chem, 2004).

The structures appear in SMILES notation.

Assay [1] in a line: Inhibition of hydroxytryptamine 2C receptor.
Assay [2] deals with T1, Adrenergic receptor alpha-1 (Homo sapiens, UniProt P35348+P25100+P35368).
T1 sequence (P35348 whole entry): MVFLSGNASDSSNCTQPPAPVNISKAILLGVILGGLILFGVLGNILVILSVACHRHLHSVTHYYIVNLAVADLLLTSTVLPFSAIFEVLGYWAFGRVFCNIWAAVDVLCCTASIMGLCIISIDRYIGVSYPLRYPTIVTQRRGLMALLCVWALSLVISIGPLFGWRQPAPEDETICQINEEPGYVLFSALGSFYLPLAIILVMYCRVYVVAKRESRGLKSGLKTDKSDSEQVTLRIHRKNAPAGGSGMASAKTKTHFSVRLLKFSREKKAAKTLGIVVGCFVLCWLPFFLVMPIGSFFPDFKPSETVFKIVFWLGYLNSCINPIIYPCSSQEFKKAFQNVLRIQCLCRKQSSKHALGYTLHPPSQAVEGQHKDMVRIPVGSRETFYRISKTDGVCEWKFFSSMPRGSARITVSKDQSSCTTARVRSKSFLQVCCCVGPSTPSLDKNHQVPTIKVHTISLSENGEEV
T1 sequence (P25100 whole entry): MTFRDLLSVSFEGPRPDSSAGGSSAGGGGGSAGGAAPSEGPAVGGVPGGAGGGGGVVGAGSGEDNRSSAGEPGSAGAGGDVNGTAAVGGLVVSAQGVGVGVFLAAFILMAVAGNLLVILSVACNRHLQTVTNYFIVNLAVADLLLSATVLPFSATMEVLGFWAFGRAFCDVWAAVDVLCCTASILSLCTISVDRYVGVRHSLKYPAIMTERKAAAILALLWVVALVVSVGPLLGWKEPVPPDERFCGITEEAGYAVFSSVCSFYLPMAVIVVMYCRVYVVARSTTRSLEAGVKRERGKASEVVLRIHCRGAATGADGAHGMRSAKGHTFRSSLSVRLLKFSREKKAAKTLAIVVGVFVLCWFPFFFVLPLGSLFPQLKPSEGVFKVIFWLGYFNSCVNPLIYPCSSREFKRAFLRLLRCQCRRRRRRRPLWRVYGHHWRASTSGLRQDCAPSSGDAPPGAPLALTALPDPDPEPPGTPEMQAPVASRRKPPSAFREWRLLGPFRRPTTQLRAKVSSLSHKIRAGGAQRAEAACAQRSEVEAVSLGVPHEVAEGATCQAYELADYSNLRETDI
T1 sequence (P35368 whole entry): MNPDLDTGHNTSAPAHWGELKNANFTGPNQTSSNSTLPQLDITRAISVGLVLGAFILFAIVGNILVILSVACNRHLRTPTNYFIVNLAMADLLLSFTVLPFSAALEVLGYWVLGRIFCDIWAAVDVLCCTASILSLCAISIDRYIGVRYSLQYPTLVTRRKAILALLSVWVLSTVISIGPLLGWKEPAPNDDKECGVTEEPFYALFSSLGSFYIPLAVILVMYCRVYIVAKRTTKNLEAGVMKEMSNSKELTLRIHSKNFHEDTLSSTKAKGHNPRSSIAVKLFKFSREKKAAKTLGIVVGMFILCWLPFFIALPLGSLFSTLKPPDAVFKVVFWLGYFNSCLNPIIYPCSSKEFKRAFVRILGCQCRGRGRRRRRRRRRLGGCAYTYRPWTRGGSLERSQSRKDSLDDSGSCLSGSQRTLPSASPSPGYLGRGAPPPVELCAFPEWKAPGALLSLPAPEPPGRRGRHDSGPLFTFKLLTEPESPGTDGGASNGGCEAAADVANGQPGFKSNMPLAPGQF
The assay can be described thus: Inhibition of Alpha-1 adrenergic receptor. Format: protein assay.

For assay [3], the target named is D(2) dopamine receptor (Rattus norvegicus, UniProt P61169). In words: Displacement of [3H]spiperone from dopamine D2 receptor of rat striatal membranes. In kind it is cell membranes, Membrane. The gist of the method:
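Rat striatal membranes (0.3–1.0 mg protein/mL) were incubated with 0.1 nM [3H]spiperone in Tris-HCl buffer (pH 7.1) containing 120 mmol/L NaCl, 5 mmol/L KCl, 1 mmol/L CaCl2, 1 mmol/L MgCl2 and 0.1% ascorbic acid, at 37 °C for 15 min. Bound ligand was separated by filtration with three ice-cold washes. Nonspecific binding was defined with 1 mmol/L (+)-butaclamol. IC50 (50% inhibition of binding) came from 5–10 concentrations, each in triplicate.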

Assay [4] has as its target T2, D(4) dopamine receptor (Homo sapiens, UniProt P21917).
T2 sequence (P21917 whole entry): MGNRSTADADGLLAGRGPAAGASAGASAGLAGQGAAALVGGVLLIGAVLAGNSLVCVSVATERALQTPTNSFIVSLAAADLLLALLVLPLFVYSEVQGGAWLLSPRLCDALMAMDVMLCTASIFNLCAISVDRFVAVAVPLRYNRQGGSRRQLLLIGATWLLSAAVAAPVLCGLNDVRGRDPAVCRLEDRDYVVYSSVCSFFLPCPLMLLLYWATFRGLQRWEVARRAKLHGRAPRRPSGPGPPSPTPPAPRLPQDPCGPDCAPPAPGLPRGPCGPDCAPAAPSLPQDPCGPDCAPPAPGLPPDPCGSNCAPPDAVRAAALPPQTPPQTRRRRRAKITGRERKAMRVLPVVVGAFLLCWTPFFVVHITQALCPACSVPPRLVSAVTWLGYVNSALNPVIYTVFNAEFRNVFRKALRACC
In words: Inhibition of dopamine D4 receptor.

A short description of assay [5]: Inhibition of hydroxytryptamine 1D receptor.
Assay [6] can be described thus: Inhibition of Histamine H1 receptor.
Assay [7] is described as follows: Inhibition of hydroxytryptamine 2A receptor.
In assay [8] the target is T3, 5-hydroxytryptamine receptor 1A (Rattus norvegicus, UniProt P19327).
T3 sequence (P19327 whole entry): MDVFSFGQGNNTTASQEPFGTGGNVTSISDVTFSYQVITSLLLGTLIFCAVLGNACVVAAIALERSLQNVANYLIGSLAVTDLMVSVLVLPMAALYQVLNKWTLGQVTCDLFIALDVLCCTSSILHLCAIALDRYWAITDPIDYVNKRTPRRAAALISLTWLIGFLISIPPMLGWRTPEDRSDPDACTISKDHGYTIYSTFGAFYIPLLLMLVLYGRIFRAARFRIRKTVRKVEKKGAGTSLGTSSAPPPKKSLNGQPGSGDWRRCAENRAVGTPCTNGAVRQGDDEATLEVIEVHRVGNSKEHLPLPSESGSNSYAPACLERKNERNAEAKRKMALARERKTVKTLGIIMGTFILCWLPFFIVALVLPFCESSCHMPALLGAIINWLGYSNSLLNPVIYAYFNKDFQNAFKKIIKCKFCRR
The assay can be described thus: Inhibition of 8-OH DPAT bindign to rat hydroxytryptamine 1A receptor in hippocampal membranes.

D(2) dopamine receptor, sequence (P61169 whole entry): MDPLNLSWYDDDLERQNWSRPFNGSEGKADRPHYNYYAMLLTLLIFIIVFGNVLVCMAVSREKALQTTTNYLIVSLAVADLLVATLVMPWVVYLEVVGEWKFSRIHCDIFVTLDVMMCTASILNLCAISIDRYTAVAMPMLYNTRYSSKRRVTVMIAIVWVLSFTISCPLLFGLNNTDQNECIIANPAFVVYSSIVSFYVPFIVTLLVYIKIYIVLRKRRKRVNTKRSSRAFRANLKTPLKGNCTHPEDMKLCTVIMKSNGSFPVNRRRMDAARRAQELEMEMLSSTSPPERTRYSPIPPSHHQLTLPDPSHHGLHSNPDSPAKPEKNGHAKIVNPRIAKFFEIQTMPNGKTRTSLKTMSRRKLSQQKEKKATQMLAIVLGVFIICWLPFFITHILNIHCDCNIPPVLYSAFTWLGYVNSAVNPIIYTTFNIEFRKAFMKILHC

Usually IC50 stands for the midpoint of a concentration-inhibition curve. The low end stands for inhibition by little substance, the high end for a need for much substance. Consider `O=C1c2ccccc2S(=O)(=O)N1CCCCN1CCN(c2ncccn2)CC1` [IPSAPIRONE], for which the half-inhibitory concentration (IC50) in assay [1] is above 1 µM; in assay [2] it was 0.5 µM; in assay [3] it was 2.9 µM; in assay [4], 1.8 µM; in assay [5] it was 3 µM; in assay [6], 0.024 µM. Besides, the IC50 in assay [7] worked out at 2.6 µM; in assay [8], 0.0082 µM.
